In ChEMBL document CHEMBL1136055, “3-Heteroaryl-2-pyridones: benzodiazepine site ligands with functional delectivity for alpha 2/alpha 3-subtypes of human GABA(A) receptor-ion channels” (J Med Chem, 2002):

Key:
[1] = biological target: T1, GABA-A receptor; alpha-2/beta-3/gamma-2 (Homo sapiens, UniProt P18507+P28472+P47869); experiment: Displacement of [3H]Ro-151788 from human Gamma-aminobutyric acid A receptor alpha-2-beta-3-gamma-2 stably expressed in L(tk-) cells; assay type: cell-based
T1 sequence (P18507 whole entry): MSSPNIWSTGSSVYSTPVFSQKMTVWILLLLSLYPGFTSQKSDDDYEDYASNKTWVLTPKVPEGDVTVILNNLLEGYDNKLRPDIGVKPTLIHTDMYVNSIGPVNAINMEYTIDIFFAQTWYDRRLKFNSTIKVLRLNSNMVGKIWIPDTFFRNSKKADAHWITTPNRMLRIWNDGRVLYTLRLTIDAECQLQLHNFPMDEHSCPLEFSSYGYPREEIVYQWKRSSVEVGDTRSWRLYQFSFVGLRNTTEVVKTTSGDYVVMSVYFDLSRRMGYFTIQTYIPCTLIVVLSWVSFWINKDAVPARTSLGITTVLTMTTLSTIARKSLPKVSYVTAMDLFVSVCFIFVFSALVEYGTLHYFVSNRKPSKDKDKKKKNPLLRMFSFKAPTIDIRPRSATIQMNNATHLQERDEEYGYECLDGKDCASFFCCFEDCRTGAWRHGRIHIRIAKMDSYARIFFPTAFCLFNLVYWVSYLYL
T1 sequence (P28472 whole entry): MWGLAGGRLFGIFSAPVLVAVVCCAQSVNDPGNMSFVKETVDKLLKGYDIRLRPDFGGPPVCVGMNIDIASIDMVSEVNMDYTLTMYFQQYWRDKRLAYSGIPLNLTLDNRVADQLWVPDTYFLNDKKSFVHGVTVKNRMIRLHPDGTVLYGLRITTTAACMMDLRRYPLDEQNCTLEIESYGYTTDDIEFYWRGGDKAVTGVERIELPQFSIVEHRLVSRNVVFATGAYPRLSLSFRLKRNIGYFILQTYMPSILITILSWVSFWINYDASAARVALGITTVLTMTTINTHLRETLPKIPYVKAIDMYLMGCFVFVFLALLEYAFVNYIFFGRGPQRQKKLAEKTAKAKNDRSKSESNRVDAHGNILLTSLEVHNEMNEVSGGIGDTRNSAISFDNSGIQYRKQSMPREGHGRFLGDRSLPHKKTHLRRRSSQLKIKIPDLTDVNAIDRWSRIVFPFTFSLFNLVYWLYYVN
T1 sequence (P47869 whole entry): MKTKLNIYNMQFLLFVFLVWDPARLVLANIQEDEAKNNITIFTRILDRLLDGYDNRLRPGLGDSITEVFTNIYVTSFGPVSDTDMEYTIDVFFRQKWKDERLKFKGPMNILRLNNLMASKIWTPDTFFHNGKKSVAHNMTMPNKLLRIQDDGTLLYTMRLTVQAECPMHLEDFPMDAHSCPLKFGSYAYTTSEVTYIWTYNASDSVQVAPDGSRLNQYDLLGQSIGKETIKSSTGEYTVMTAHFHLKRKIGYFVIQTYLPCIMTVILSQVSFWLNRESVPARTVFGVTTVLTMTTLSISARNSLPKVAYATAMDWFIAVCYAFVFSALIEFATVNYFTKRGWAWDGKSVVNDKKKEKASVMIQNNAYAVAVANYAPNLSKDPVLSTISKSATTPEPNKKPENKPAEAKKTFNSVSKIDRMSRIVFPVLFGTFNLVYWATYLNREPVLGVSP
Outline: (§1)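 Competition binding against [3H]Ro15-1788 on cloned human α1/α2/α3/α5 β3γ2S receptors stably expressed in L(tk-) cells. Six to eight test concentrations spaced in half-log steps. Ki given as mean (SEM), n = 3-5, reported to two significant figures.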

[2] = Oral bioavailability at a dose of 1.5 mg/kg; assay type: ADME, organism-based; conditions: eutheria, in vivo
[3] = Maximum time at a dose of 1.5 mg/kg; assay type: ADME, organism-based; design: dose 1.5 mg/kg; conditions: in vivo
[4] = Maximum concentration at a dose of 1.5 mg/kg; assay type: ADME, organism-based; design: dose 1.5 mg/kg; conditions: in vivo
[5] = Half life at a dose of 1.5 mg/kg; assay type: ADME, organism-based; design: dose 1.5 mg/kg; conditions: in vivo
[6] = Vdss at a dose of 1.5 mg/kg; assay type: ADME, organism-based; design: dose 1.5 mg/kg; conditions: in vivo, read-out: Vdss
[7] = biological target: T2, GABA-A receptor; alpha-5/beta-3/gamma-2 (Homo sapiens, UniProt P18507+P28472+P31644); experiment: Inhibition of [3H]Ro-151788 binding to human GABA A receptor (alpha-5-beta-3-gamma-2) stably expressed in L(tk-) cells.; assay type: cell-based; outline: as §1
T2 sequence (P18507 whole entry): T1 sequence (P18507 whole entry)
T2 sequence (P28472 whole entry): T1 sequence (P28472 whole entry)
T2 sequence (P31644 whole entry): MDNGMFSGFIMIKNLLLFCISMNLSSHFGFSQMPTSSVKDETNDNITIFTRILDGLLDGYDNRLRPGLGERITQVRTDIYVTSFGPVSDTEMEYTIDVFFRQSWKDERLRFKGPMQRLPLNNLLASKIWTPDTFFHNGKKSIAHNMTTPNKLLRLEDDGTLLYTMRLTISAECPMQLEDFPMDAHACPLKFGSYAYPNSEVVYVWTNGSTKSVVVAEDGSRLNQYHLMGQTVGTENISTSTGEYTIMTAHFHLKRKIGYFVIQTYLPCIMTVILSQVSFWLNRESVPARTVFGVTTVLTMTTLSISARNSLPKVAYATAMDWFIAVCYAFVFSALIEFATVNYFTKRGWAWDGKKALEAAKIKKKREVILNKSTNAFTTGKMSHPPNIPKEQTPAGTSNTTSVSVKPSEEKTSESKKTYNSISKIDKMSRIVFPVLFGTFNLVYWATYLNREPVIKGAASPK

[8] = Clp at a dose of 1.5 mg/kg; assay type: ADME, organism-based; design: dose 1.5 mg/kg; conditions: in vivo
[9] = Log D was evaluated; assay type: physicochemical; conditions: octanol/water
[10] = Maximum concentration at a dose of 2.0 mg/kg; assay type: ADME, organism-based; design: dose 2 mg/kg; conditions: in vivo
[11] = Maximum time at a dose of 2.0 mg/kg; assay type: ADME, organism-based; design: dose 2 mg/kg; conditions: in vivo
[12] = biological target: T2, GABA-A receptor; alpha-5/beta-3/gamma-2; experiment: Displacement of [3H]Ro-151788 from human GABA-A receptor alpha-5-beta-3-gamma-2 subunits expressed in L(tk-) cells; assay type: cell-based; outline: as §1
[13] = Vdss at a dose of 2.0 mg/kg; assay type: ADME, organism-based; design: dose 2 mg/kg; conditions: in vivo, read-out: Vdss
[14] = Partition coefficient (logD); assay type: physicochemical; conditions: octanol/water
[15] = Oral bioavailability at a dose of 2.0 mg/kg; assay type: ADME, organism-based; conditions: eutheria, in vivo
[16] = half life at a dose of 2.0 mg/kg; assay type: ADME, organism-based; design: dose 2 mg/kg; conditions: in vivo
[17] = Clp at a dose of 2.0 mg/kg; assay type: ADME, organism-based; design: dose 2 mg/kg; conditions: in vivo

Row | Ki [1] | bioavailability [2] | Tmax [3] | Cmax [4] | half-life [5] | Vd [6] | Ki [7] | Clp [8] | logD [9] | Cmax [10] | Tmax [11] | Ki [12] | Vd [13] | logD [14] | bioavailability [15] | half-life [16] | Clp [17] | SMILES
1 | 0.0066 µM | 65% | 30 min | 170 ng/mL | 66 min | 2.5 L/kg | 0.33 µM | 35 mL/min/kg | 2.7 |  |  |  |  |  |  |  |  | COc1ccc(-c2cc(-c3nc(C)cs3)c(=O)n(C)c2-c2ccnnc2)cc1
2 | 0.0086 µM |  |  |  |  |  |  |  |  | 83 ng/mL | 18 min | 0.32 µM | 3.3 L/kg | 3.6 | 25% | 102 min | 44 mL/min/kg | COc1ccc(-c2cc(-c3nc(C)cs3)c(=O)n(C)c2-c2ccncc2)cc1
